Reference: ChEMBL document CHEMBL4513216, “Probing the Open Global Health Chemical Diversity Library for Multistage-Active Starting Points for Next-Generation Antimalarials” (ACS Infect Dis, 2020)

Experiment: Toxicity liver stage against HepG2, at 10uM
Assay type: cell-based
Set-up: test concentration 10 uM, cell line HepG2-A16-CD81EGFP
Settings: human, HepG2-A16-CD81EGFP cells; read-out: INHIBITION
Method in brief: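 Uninfected HepG2-A16-CD81EGFP cells, 3 × 10^3 per well, 1536-well, plated on prespotted compound at 10 μM final, parasite-free screening media added to match infected plates; puromycin 10 μM positive, DMSO 0.5% negative; run in parallel with 48 h PbLuc assay at 37 °C, 5% CO2; viability by CellTiter-Glo luminescence, normalized to controls.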

Compound	cytotoxicity at 10 µM [%]
O=C(CN1CCCC1)Nc1c2c(cc3c1CCC3)CCC2	-2.1
O=C1NCCCCC1Sc1nnc(C2CC2)n1C1CC1 (centres undefined)	-6
O=C1C[C@@H]2CCN(Cc3ccccc3)C[C@@H]2CCN1C1CCCCC1	5.17
CC(C)(C)C(=O)N1CC[C@H]2NC(=O)N(c3ccc(F)cc3)C(=O)[C@H]21	-1.72
CCN(CC)S(=O)(=O)c1ccc2c(c1)N(Cc1cccnc1)C(=O)CS2	1.82
CN(C)c1no[n+]([O-])c1-c1ccccc1	15.8
Cc1c(C2SCC(=O)Nc3c2cnn3C(C)(C)C)cnn1C (centres undefined)	-1.21
O=C(NC1(c2nc(C3CC3)no2)CCCCC1)c1ccncc1	-7.12
Cc1nc(N2CCCC2)nc(C)c1NS(=O)(=O)c1ccccc1F	-3.92
Cc1ccccc1C(=O)N1CCC2(CCC(C(=O)NCC3CC3)O2)CC1 (centres undefined)	-3.28
CCn1nnc2c1CCN(S(C)(=O)=O)C2COCc1ccccc1 (centres undefined)	0.196
CC(C)CC(=O)N1CCCn2cnc(CNS(C)(=O)=O)c2C1	-1.22
CC(=O)N1CCN(C(=O)NC(C)C)CC2(CC(=O)N(C)C2)C1 (centres undefined)	-4.13
O=C(Cc1csc(-c2ccccc2)n1)N[C@@H](C(=O)O)c1ccccc1	6.56
COCC1CN(S(C)(=O)=O)Cc2ncn(CC3CC3)c21 (centres undefined)	1.68
CS(=O)(=O)NCc1n[nH]c2c1CCN(C(=O)c1ccsc1)C2	4.01
CC(C)NC(=O)N1CC[C@@H]2CN(Cc3cccc(Cl)c3)S(=O)(=O)[C@@H]2CC1	4.71
CC(C)NC(=O)c1nnc2ccc(N3CCOCC3)cc2n1	1.86
CCCc1nc(N2CCSCC2)c2c(n1)c(C)nn2CC	8.05
CC(=O)NCC(=O)N1CCOCC(Cc2ccc3c(ccn3C)c2)C1 (centres undefined)	1.89
Cc1ncsc1C(=O)NCc1ccc(-c2n[nH]cc2C(=O)N(C)C)cc1	0.522
CN(C)S(=O)(=O)N1CC(c2ccnc(Nc3ccccn3)n2)C1	8.84

Compound	cytotoxicity at 10 µM [%]
CN1CCC(c2cncc(C(=O)NCc3ccc(F)cc3)n2)CC1	-8.11
CNc1cc(C2CN(Cc3coc(C)n3)CCO2)nc(C)n1 (centres undefined)	-11.1
O=C(N[C@@H]1CCC[C@@H](N2CCOCC2)[C@@H]1O)c1cc2ccccc2[nH]1	-26.9
CC(C)(C)CC(=O)N1CCC(c2nn(CCN)c3nccnc23)C1 (centres undefined)	-20.9
O=C(NCC1CC1)c1cc(C2CC2)nc2onc(C3CCCNC3)c12 (centres undefined)	4.98
Cc1cnn(CC(C)NCc2cccnc2)c1 (centres undefined)	-3.3
CN(C)C(=O)c1cccc(NC(=O)Cc2cc(F)ccc2F)n1	-2.64
CCCN(CCC)C(=O)c1sc(C)nc1C	3.05
CCC(CC)c1cc(C(=O)N2CCN(CC(N)=O)CC2)on1	-4.97
Cc1nc(C(C)(C)NCc2nnc(C(C)C)o2)sc1C	6.35
CCN(CC)CCn1cc(NC(=O)c2ccccc2OC)cn1	7.04
O=S1(=O)CCC(c2nnc(-c3cnc4onc(C5CC5)c4c3)o2)C1 (centres undefined)	5.89
COCCCN(C)c1nc(-c2ccncc2)nc(C)c1C	2.8
CCOC(C)c1nc(CNc2cccc(Cl)c2OC)cs1 (centres undefined)	6.16
O=C(CS(=O)(=O)c1cccc[n+]1[O-])NC1CCCc2ccccc21 (centres undefined)	-3.46
CCc1nnc2n1CCN(C(=O)CCOc1cc(C)ccc1C)C2	-11.3
CCOc1cccc(C(C)NC(=O)N2CCC3(CC2)OCCO3)c1 (centres undefined)	0.322
CCN(CC)c1ncc(CNC2CCc3nc(C(C)C)nn3C2)s1 (centres undefined)	4.24
CN(CCN1CCOCC1)C(=O)CCc1ccc(C(F)(F)F)cc1	-1.3
CNc1cc(N2CCCC2CNCc2cccnc2)ncn1 (centres undefined)	-11.5
O=S(=O)(CCO)Cc1ccc(OCC(F)(F)F)cc1	2.23
CN(c1ncnc2c1CCC2)C1CCCN(c2cccnn2)C1 (centres undefined)	1.72

Compound	cytotoxicity at 10 µM [%]
CC(=O)N(CCc1ccccc1)CC(=O)NC1(C#N)CC1	1.09
CS(=O)(=O)c1nccn1Cc1ccc(Cl)cc1	-10.4
COCCN1CCC(Nc2c(F)cc(C#N)cc2F)CC1	-5.41
CC(C)CN(CC(O)c1ccc(F)cc1)C(=O)c1csnn1 (centres undefined)	2.83
C[S+]([O-])CCNC(=O)Nc1cc(F)ccc1-n1cccn1 (centres undefined)	-20.9
O=C(CCc1ccsc1)Nc1cnccc1O	9.56
COc1cccc(CN(C)Cc2cccc(C#N)c2)c1OC	-7.82
O=S(=O)(CCNCc1ccc2c(c1)CCO2)N1CCOCC1	-9.61
Cn1c(CNc2c(F)cccc2-n2cccn2)cc(=O)n(C)c1=O	-7.79
CN(CCN1CCOCC1)C(=O)CCc1cccc(Cl)c1	-6.57
CCc1ccc(C(=O)N2CCC(c3nncn3CC)CC2)cc1	-2.95
c1cc(C2CCCN2Cc2nnnn2C2CC2)cs1 (centres undefined)	-8.86
Cc1nc(CN2CCO[C@@H]3CNCC[C@@H]3C2)cs1	4.47
Cc1ccc(C(=O)N2CCn3c(COCC4CC4)cnc3C2C)s1 (centres undefined)	5.14
Cc1ccc(C(F)(F)F)cc1C(=O)N[C@H]1CN(CCO)C[C@@H]1C1CC1	0.292
Nc1nc(CCCNC(=O)c2ccc(C3CCCNC3)cc2)cs1 (centres undefined)	2.77
O=C1NCCCC12CCN(S(=O)(=O)N1CCOCC1)C2 (centres undefined)	-1.16
Cc1nc(O)cc(C2CCN(C(=O)C(C)Cn3nc(C)nc3C)CC2)n1 (centres undefined)	-1.89
Cc1ccc(N2CCC(C(O)Cc3ccccc3)CC2)nn1 (centres undefined)	-3.43
COCc1noc(Cn2ncn3cccc3c2=O)n1	-5.56
O=C(CN1CCC2(CCCN(CCO)C2=O)C1)NCCc1ccccc1 (centres undefined)	0.174
COc1cccc(CN(C)C(C)c2ccco2)c1OCCn1ccnc1 (centres undefined)	-0.7

Compound	cytotoxicity at 10 µM [%]
CN(CCCO)c1nc(-c2ccc(C(N)=O)cc2)nc2c1CCNC2	-2.86
CCOC(=O)C1CCCN(Cc2c[nH]nc2-c2cc3ccccc3o2)C1 (centres undefined)	3.16
CC1(C)CN(CC(=O)NCc2ccccc2F)C[C@]1(C)O	-1.84
CSCCC(O)C(=O)N1CCCN(Cc2cccnc2)CC1 (centres undefined)	8.2
CC1(C)CC(N2CCN(C3CCCC3)C(CCO)C2)CC(C)(C)C1 (centres undefined)	-7.19
CSCc1noc(CN(C)C(C)c2nc(C)sc2C)n1 (centres undefined)	8.2
CC(Cc1cccnc1)Nc1ncnc2cccc(F)c12 (centres undefined)	26.3
CC(C)=CCn1ncc(N2CCCCC2)cc1=O	-9.48
O=C(CCc1cc(O)no1)N1CCC(Cc2ccc(F)cc2)CC1	-0.505
Cn1ncc(C2CC(=O)NCc3nc4sccn4c32)c1C1CC1 (centres undefined)	-5.01
CN1CCC(Cc2noc(-c3cn(Cc4ccc(F)cc4)nn3)n2)CC1	-4.18
Cc1cc(CC(=O)N2CCN(CC3CC3)[C@@H]3CS(=O)(=O)C[C@@H]32)ccc1F	5.17
CC(C)C1CN(c2ncc(F)cn2)CCC(=O)N1Cc1ccc(F)cc1 (centres undefined)	16.9
COCC1CCN(C(=O)c2cccc(S(=O)(=O)NCC3(C)COC3)c2)C1 (centres undefined)	3.82
Cc1nccnc1N1CC[C@@H](NC(=O)c2cnccn2)[C@H](O)C1	-11.3
CCOc1cc(C)nc(N2CCN(C(=O)c3cnc[nH]3)CC2)n1	-11.8
CC(C)c1ccc(CCC(=O)N2CCOCC2c2ncon2)cc1 (centres undefined)	-4.56
Cc1ncsc1C(=O)N(Cc1ccccn1)C1CC1	-11.2
Cc1ccc2oc(C(=O)N3CCCC(n4nc(C)nc4C)C3)cc2n1 (centres undefined)	-7.39
Cc1nnc2n1CCN(C(C(=O)NC1CC1)c1ccc(F)cc1)C2 (centres undefined)	-6.6
CCN(CC)C(=O)Cn1ccc2cc(NC(=O)C3CCCCC3)ccc21	-5.04
CCc1nc(CN2CCN(C(=O)C3(C#N)CCCC3)CC2)cs1	0.38

Compound	cytotoxicity at 10 µM [%]
CCN1CCN(C2CCN(CC(=O)NCC(F)(F)F)CC2)C1=O	-2.99
O=C(Nc1ccc(F)cc1)N1CCN(Cc2noc(C3CC3)n2)CC1	-18.1
Cc1cc(CN2CCN(C(=O)NCc3nc(C)cs3)CC2)on1	-5.01
COCCN1CC(C(=O)NCc2ccnc(-n3cccn3)c2)CC1=O (centres undefined)	-5.07
O=C1CC(N(C(=O)c2ccc3c(c2)CCC3)C2CC2)C(=O)N1 (centres undefined)	-1.99
c1ccc(-c2nc(CN3CCOC(Cn4cccn4)C3)no2)cc1 (centres undefined)	10.1
COCCc1noc(CNC2CCc3nc(C(C)C)nn3C2)n1 (centres undefined)	4.28
O=C(N1CCOCC1)N1CCCC2(CCCNC2)C1 (centres undefined)	0.817
O=C([C@H]1CC[C@@H]2[C@@H](CCN2C2CCCC2)O1)N1CCOCC1	11.5
CO[C@H]1CC[C@H]2[C@H]1OCCN2CCOCc1ccccc1	-114
Cc1cccc(CN2CCc3cc(C(=O)O)c(N(C)C)nc3CC2)n1	3.68
CN(C)CCN1CCN(Cc2ccco2)Cc2cccnc21	1.73
O=C1CC2(CCN(Cc3ccccn3)C2)CN1c1cncnc1 (centres undefined)	2.26
CNC(=O)CN1CCOCC2(C1)CN(C(=O)CC(C)C)CCO2 (centres undefined)	3.94
O=C1COC2(CCN(C(=O)C3CC=CC3)CC2)CN1Cc1cccnc1	3.27
COc1ncccc1CN1C[C@@H]2COC[C@]2(COCC(=O)N(C)C)C1	7.81
Cc1nc(CN2CC[C@H](OCC3CC3)[C@@H]2Cc2cccnc2)cs1	0.15
COCCNC(=O)[C@H]1CN(Cc2nccs2)C[C@H]2OCC[C@@H]12	-11.6
COc1ncccc1CN1CC[C@]2(C[C@@H](OCc3ccccn3)CO2)C1	4.96
Cc1ccc(CN2C[C@@H]3COC[C@@H](CC(=O)N4CCOCC4)[C@@H]3C2)s1	-2.04
CCC12CN3CC(C)(CN(C1)C3c1[nH]c(=O)[nH]c(=O)c1C)C2=O (centres undefined)	6.35
